What was measured:
[1] = biological target: T1, Adrenergic receptor alpha-1 (Homo sapiens, UniProt P35348+P25100+P35368); assay: Binding affinity against Alpha-1 adrenergic receptor; format: protein assay
T1 sequence (P35348 whole entry): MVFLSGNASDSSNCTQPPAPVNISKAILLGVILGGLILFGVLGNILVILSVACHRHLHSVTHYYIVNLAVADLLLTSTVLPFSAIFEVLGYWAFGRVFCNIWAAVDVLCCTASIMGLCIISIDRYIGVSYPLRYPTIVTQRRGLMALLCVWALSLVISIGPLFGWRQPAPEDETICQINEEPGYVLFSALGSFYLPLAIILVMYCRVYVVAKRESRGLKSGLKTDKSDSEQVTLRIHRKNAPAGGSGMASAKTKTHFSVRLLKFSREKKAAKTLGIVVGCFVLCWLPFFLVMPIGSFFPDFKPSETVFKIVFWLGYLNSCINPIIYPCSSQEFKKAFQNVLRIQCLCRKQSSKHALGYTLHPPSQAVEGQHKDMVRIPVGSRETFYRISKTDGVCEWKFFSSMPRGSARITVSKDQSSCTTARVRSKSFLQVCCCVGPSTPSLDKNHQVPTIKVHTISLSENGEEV
T1 sequence (P25100 whole entry): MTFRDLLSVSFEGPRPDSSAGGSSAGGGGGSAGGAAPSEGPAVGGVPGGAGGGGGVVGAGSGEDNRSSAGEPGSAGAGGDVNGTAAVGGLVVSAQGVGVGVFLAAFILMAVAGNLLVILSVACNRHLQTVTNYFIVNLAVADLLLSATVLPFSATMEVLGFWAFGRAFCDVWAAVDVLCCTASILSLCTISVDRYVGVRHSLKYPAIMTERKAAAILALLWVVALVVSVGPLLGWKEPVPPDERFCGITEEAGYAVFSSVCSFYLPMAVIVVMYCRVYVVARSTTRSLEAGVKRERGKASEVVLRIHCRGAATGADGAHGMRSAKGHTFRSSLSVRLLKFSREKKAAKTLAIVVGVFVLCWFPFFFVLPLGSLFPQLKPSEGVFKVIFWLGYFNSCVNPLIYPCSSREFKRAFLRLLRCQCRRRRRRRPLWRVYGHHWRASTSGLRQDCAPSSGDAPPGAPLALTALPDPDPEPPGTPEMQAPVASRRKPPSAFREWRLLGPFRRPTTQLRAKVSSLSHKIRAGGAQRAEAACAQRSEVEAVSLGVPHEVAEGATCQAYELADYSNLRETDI
T1 sequence (P35368 whole entry): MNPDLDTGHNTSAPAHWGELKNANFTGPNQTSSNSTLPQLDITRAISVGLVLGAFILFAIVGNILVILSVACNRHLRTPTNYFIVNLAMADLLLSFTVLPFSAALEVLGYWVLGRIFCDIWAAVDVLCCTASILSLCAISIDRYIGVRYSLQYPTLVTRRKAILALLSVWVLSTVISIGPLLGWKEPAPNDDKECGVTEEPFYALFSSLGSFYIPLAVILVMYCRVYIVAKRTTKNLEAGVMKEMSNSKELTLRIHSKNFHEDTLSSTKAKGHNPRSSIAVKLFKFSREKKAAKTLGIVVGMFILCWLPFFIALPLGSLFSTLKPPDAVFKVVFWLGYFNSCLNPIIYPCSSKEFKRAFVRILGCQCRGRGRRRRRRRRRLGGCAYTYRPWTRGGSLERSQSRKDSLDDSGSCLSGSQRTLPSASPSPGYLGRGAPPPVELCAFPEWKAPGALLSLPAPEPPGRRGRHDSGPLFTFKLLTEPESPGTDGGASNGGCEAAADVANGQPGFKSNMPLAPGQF

[2] = biological target: T2, 5-hydroxytryptamine receptor 1A (Homo sapiens) (UniProt P08908); assay: Percent decrease in 5-hydroxytryptamine 1A receptor binding using 8-OH-DPAT; design: concentration or dose not given beside the values
T2 sequence (whole entry): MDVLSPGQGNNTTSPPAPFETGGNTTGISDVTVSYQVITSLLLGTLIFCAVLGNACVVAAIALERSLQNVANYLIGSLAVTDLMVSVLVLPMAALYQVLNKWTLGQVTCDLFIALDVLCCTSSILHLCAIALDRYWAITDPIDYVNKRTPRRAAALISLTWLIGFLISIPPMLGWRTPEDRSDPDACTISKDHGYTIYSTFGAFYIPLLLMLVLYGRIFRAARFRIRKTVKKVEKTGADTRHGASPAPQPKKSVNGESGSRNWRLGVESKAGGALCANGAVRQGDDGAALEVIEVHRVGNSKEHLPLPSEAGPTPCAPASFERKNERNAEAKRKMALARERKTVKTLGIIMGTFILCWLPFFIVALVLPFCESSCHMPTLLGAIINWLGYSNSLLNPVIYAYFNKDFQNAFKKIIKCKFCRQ
In short: (§1)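 Preliminary screen of receptors isolated from rat or pig tissues, run with minor changes to standard procedures. Each compound was tested at a single fixed concentration for each receptor. The read-out was the percent decrease in binding of the named radioligand.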

[3] = biological target: GABA-A receptor; anion channel (Homo sapiens) (UniProt P14867+P47870+P18507+P28472+P48169+Q99928+Q9UN88+P34903+O00591+O14764+Q8N1C3+P18505+P78334+P47869+P31644+Q16445); assay: Displacement of muscimol from GABA-A receptor; format: protein-complex assay; in short: as §1
[4] = biological target: Neuronal acetylcholine receptor (Rattus norvegicus) (UniProt P04757+P09483+P12389+P12390+P12392+P43144+Q9JLB5+P12391+P43143+P20420+Q05941); assay: % Decrease of Nicotinic acetylcholine receptor-bound radioactivity using cytisine as a radioligand.; format: protein-complex assay; design: scale not given: the % may be the effect or the level left; in short: as §1
[5] = Percent decrease of Endothelin receptor binding using [125I]sarafotoxin; design: concentration or dose not given beside the values
[6] = % Decrease of Phorbol Diester Receptor -bound radioactivity using PDBU as a radioligand.; design: scale not given: the % may be the effect or the level left; in short: as §1
[7] = biological target: Sulfonylurea receptors; K-ATP channels (Homo sapiens) (UniProt Q14654+O60706+Q09428+Q15842); assay: Percent inhibition of glibenclamide binding to K+ channel; format: protein-complex assay; design: concentration or dose not given beside the values; in short: as §1
Sulfonylurea receptors; K-ATP channels (Homo sapiens), sequence (O60706 whole entry, looked up): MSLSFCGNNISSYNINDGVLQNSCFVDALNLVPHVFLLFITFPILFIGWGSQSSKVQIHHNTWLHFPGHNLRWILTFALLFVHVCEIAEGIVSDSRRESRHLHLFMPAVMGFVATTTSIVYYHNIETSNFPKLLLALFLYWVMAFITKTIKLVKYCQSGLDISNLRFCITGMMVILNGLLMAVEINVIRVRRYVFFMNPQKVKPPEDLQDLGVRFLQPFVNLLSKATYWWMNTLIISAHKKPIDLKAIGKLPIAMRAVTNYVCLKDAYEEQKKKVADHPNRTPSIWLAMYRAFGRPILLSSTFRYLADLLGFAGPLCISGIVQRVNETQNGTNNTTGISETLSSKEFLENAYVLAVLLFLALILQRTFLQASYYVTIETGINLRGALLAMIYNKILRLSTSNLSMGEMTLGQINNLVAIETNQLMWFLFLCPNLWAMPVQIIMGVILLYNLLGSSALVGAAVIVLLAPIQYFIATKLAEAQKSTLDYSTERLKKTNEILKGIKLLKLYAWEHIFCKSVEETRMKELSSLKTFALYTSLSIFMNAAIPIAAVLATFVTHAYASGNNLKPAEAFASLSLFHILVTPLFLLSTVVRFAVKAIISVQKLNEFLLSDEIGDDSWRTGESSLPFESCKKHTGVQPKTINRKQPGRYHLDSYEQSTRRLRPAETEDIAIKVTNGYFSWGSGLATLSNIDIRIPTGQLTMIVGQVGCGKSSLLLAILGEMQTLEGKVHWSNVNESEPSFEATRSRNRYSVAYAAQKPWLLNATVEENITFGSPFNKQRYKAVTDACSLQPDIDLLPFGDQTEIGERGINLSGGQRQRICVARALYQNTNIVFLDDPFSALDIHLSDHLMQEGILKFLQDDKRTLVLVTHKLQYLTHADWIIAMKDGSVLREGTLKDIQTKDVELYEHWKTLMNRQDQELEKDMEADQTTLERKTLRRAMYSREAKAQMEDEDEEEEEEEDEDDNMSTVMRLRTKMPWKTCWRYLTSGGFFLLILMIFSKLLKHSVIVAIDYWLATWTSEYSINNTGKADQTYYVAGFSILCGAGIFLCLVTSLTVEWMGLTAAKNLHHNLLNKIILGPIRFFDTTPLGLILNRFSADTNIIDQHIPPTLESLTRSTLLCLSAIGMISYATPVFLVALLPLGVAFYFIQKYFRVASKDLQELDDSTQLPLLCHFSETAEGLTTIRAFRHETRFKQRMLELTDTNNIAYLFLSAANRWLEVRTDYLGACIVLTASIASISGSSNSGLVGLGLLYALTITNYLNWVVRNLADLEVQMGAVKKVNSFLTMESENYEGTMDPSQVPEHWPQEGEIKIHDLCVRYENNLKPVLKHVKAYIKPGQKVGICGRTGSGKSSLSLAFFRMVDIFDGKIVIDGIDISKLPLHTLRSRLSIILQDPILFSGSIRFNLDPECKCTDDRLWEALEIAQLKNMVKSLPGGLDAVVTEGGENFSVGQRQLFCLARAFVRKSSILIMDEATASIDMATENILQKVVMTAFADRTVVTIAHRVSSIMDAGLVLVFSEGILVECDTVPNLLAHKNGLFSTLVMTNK
Sulfonylurea receptors; K-ATP channels (Homo sapiens), sequence (Q09428 whole entry, looked up): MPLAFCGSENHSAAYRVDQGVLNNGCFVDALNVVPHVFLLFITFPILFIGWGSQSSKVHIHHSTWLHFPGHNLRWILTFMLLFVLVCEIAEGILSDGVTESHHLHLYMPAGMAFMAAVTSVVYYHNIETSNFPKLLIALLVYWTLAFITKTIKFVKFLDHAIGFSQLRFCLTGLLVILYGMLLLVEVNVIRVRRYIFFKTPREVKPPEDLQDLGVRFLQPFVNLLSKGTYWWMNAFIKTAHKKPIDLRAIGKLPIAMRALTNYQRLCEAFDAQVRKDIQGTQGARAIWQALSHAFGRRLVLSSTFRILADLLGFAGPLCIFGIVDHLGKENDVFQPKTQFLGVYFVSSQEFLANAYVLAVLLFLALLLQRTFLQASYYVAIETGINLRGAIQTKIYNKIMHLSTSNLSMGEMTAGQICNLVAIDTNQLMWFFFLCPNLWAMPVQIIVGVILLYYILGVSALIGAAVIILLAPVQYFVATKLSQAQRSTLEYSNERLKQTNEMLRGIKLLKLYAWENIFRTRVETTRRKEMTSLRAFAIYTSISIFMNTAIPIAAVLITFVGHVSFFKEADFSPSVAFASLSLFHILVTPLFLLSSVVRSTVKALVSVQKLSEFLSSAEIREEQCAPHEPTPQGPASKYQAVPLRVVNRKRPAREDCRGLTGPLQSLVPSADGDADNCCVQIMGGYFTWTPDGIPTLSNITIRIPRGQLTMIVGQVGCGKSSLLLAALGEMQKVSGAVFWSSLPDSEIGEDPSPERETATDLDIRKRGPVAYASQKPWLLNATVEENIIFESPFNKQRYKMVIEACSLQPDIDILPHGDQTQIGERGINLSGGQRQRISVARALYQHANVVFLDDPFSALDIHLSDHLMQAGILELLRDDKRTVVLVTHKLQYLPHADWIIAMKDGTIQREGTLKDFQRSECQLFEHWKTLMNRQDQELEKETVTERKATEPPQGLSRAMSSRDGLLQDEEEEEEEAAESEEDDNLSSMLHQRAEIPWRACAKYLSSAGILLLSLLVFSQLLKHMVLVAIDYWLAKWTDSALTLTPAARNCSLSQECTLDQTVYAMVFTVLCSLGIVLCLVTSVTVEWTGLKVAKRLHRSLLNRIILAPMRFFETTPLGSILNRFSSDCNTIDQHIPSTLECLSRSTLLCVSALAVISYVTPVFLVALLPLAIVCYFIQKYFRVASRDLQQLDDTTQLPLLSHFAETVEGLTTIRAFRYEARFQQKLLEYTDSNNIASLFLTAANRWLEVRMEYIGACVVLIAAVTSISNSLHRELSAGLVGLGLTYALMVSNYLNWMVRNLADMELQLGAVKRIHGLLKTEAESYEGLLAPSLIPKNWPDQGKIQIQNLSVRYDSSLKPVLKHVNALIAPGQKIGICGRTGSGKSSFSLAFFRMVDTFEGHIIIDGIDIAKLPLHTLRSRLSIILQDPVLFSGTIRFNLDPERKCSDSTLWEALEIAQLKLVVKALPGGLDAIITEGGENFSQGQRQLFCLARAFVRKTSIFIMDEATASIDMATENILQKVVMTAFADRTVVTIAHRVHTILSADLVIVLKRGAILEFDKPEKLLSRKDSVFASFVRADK
Sulfonylurea receptors; K-ATP channels (Homo sapiens), sequence (Q14654 whole entry, looked up): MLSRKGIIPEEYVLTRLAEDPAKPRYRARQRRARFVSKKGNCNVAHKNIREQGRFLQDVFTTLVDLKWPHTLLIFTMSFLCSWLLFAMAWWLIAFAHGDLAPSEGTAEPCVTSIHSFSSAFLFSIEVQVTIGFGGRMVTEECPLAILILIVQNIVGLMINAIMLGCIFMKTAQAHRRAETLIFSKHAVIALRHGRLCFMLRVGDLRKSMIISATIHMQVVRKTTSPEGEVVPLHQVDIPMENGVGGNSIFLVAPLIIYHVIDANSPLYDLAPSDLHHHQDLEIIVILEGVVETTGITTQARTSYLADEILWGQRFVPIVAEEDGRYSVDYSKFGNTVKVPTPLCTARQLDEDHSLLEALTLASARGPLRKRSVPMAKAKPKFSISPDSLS
Sulfonylurea receptors; K-ATP channels (Homo sapiens), sequence (Q15842 whole entry, looked up): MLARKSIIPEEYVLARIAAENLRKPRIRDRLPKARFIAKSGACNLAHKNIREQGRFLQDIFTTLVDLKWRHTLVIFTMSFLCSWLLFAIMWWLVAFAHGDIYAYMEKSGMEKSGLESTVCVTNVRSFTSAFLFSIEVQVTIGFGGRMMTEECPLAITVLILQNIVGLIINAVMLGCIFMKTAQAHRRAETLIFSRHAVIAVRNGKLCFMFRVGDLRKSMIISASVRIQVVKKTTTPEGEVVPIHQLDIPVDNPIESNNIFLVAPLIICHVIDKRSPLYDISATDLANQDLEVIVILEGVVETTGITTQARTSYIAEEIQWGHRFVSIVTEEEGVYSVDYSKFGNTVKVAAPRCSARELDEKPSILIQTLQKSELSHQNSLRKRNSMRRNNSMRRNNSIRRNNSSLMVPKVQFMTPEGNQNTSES

[8] = % Decrease of adenosine carrier-receptor -bound radioactivity using NBTI as a radioligand.; design: concentration or dose not given beside the values; in short: as §1
[9] = biological target: Sodium-dependent serotonin transporter (Homo sapiens) (UniProt P31645); assay: % Decrease of 5-HT carrier-receptor -bound radioactivity using paroxetine as a radioligand.; design: concentration or dose not given beside the values; in short: as §1
Sodium-dependent serotonin transporter (Homo sapiens), sequence (P31645 whole entry, looked up): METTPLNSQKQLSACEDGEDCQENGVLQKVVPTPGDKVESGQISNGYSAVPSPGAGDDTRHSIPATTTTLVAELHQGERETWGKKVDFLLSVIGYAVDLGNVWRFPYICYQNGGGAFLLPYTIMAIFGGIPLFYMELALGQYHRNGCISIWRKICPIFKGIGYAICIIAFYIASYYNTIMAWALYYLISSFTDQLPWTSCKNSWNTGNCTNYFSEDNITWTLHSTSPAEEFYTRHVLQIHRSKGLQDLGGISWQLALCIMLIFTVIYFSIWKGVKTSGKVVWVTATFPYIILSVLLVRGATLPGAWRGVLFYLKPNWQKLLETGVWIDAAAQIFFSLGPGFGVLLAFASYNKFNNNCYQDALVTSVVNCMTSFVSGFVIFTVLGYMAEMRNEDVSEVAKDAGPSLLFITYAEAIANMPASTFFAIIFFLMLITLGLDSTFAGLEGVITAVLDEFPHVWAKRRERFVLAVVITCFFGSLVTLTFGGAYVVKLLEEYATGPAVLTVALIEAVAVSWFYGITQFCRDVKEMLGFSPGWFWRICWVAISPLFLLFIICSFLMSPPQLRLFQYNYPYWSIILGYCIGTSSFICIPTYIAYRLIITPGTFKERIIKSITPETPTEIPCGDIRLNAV

## CN1CCc2ccccc2Cc2[nH]c3ccccc3c2CC1
[1]
  Ki: 11 nM
[2]
  Activity: -72%
[3]
  Activity: -9%
[4]
  Activity: -3%
[5]
  Activity: 0%
[6]
  Activity: 0%
[7]
  Activity: 10%
[8]
  Activity: -14%
[9]
  Activity: -8%

## c1ccc2c(c1)CCN1CCc3c([nH]c4ccccc34)C21 (stereo unspecified)
[1]
  Ki: 79 nM
[2]
  Activity: -12%
[3]
  Activity: -17%
[4]
  Activity: 0%
[5]
  Activity: -1%
[6]
  Activity: -6%
[7]
  Activity: 12%
[8]
  Activity: -29%
[9]
  Activity: -32%

## c1ccc2c3c([nH]c2c1)C1c2[nH]c4ccccc4c2CCN1CC3
[1]
  Ki: 76 nM
[2]
  Activity: -25%
[3]
  Activity: 5%
[4]
  Activity: 1%
[5]
  Activity: 1%
[6]
  Activity: -15%
[7]
  Activity: 7%
[8]
  Activity: 1%
[9]
  Activity: -45%

## COc1cc2c(cc1OC)C1c3[nH]c4ccccc4c3CCN1CC2 (stereo unspecified)
[1]
  Ki: 17 nM
[2]
  Activity: -21%
[3]
  Activity: -26%
[4]
  Activity: -4%
[5]
  Activity: 0%
[6]
  Activity: -9%
[7]
  Activity: 11%
[8]
  Activity: -17%
[9]
  Activity: -8%
